According to ChEMBL document CHEMBL4699429, “Novel 1,3,4-thiadiazole compounds as potential MAO-A inhibitors - design, synthesis, biological evaluation and molecular modelling” (RSC Med Chem, 2020):

Experiments:
[1] = molecular target: T1, Amine oxidase [flavin-containing] A (Homo sapiens, UniProt P21397); test: Inhibition of human recombinant MAO-A at 1 mM using tyramine as substrate preincubated with enzyme for 30 mins followed by incubation with substrate for 30 mins by Amplex Red reagent based fluorometric method relative to control; conditions: 0.5 h, time 60 min
T1 sequence (P21397 whole entry): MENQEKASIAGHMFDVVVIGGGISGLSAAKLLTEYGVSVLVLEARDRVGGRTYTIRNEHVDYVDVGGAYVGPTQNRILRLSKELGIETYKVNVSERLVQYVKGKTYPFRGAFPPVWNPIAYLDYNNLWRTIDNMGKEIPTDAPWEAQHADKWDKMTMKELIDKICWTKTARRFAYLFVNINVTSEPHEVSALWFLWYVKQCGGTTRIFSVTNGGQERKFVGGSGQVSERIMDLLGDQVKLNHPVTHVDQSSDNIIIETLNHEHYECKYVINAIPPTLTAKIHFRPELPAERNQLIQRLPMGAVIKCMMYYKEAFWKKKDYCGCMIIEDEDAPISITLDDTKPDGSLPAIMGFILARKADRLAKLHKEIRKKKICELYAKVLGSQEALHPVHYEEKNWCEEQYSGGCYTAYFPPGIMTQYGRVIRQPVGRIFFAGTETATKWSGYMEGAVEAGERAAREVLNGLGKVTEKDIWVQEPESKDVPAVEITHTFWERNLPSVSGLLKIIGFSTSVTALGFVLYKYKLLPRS
Outline: (§1)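 Recombinant hMAO-A at 0.5 U/mL in phosphate buffer. Inhibitors are dissolved in 2% DMSO and preincubated with enzyme at 37 °C for 30 min. The working solution is then added: horseradish peroxidase, Amplex (Ampliflu) red and tyramine. Fluorescence (Ex/Em 535/587 nm) is read at 5-min intervals over 30 min at 37 °C. Controls use 2% DMSO. Background without enzyme is subtracted. Peroxidase interference is checked with H2O2.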

[2] = molecular target: T1, Amine oxidase [flavin-containing] A; test: Inhibition of human recombinant MAO-A at 100 uM using tyramine as substrate preincubated with enzyme for 30 mins followed by incubation with substrate for 30 mins by Amplex Red reagent based fluorometric method relative to control; conditions: 0.5 h, time 60 min; outline: as §1
[3] = molecular target: T1, Amine oxidase [flavin-containing] A; test: Inhibition of human recombinant MAO-A at 10 uM using tyramine as substrate preincubated with enzyme for 30 mins followed by incubation with substrate for 30 mins by Amplex Red reagent based fluorometric method relative to control; conditions: 0.5 h, time 60 min; outline: as §1
[4] = molecular target: T1, Amine oxidase [flavin-containing] A; test: Inhibition of human recombinant MAO-A at 1 uM using tyramine as substrate preincubated with enzyme for 30 mins followed by incubation with substrate for 30 mins by Amplex Red reagent based fluorometric method relative to control; conditions: 0.5 h, time 60 min; outline: as §1
[5] = molecular target: T1, Amine oxidase [flavin-containing] A; test: Inhibition of human recombinant MAO-A at 0.1 uM using tyramine as substrate preincubated with enzyme for 30 mins followed by incubation with substrate for 30 mins by Amplex Red reagent based fluorometric method relative to control; conditions: 0.5 h, time 60 min; outline: as §1
[6] = molecular target: T1, Amine oxidase [flavin-containing] A; test: Inhibition of human recombinant MAO-A at 0.01 uM using tyramine as substrate preincubated with enzyme for 30 mins followed by incubation with substrate for 30 mins by Amplex Red reagent based fluorometric method relative to control; conditions: 0.5 h, time 60 min; outline: as §1
[7] = molecular target: T1, Amine oxidase [flavin-containing] A; test: Inhibition of human recombinant MAO-A at 1 nM using tyramine as substrate preincubated with enzyme for 30 mins followed by incubation with substrate for 30 mins by Amplex Red reagent based fluorometric method relative to control; conditions: 0.5 h, time 60 min; outline: as §1
[8] = molecular target: T1, Amine oxidase [flavin-containing] A; test: Inhibition of human recombinant MAO-A at 0.1 nM using tyramine as substrate preincubated with enzyme for 30 mins followed by incubation with substrate for 30 mins by Amplex Red reagent based fluorometric method relative to control; conditions: 0.5 h, time 60 min; outline: as §1
[9] = molecular target: T1, Amine oxidase [flavin-containing] A; test: Inhibition of human recombinant MAO-A at 0.01 nM using tyramine as substrate preincubated with enzyme for 30 mins followed by incubation with substrate for 30 mins by Amplex Red reagent based fluorometric method relative to control; conditions: 0.5 h, time 60 min; outline: as §1
[10] = molecular target: T1, Amine oxidase [flavin-containing] A; test: Inhibition of human recombinant MAO-A using tyramine as substrate preincubated with enzyme for 30 mins followed by incubation with substrate for 30 mins by Amplex Red reagent based fluorometric method
Outline: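 Recombinant hMAO-A at 0.5 U/mL in phosphate buffer. Inhibitors are dissolved in 2% DMSO and preincubated with enzyme at 37 °C for 30 min. The working solution is then added: horseradish peroxidase, Amplex (Ampliflu) red and tyramine. Controls use 2% DMSO. Background without enzyme is subtracted. Peroxidase interference is checked with H2O2.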

[11] = molecular target: T2, Amine oxidase [flavin-containing] B (Homo sapiens, UniProt P27338); test: Inhibition of human recombinant MAO-B at 1 mM using tyramine as substrate preincubated with enzyme for 30 mins followed by incubation with substrate for 30 mins by Amplex Red reagent based fluorometric method relative to control; conditions: 0.5 h, read-out: INH
T2 sequence (P27338 whole entry): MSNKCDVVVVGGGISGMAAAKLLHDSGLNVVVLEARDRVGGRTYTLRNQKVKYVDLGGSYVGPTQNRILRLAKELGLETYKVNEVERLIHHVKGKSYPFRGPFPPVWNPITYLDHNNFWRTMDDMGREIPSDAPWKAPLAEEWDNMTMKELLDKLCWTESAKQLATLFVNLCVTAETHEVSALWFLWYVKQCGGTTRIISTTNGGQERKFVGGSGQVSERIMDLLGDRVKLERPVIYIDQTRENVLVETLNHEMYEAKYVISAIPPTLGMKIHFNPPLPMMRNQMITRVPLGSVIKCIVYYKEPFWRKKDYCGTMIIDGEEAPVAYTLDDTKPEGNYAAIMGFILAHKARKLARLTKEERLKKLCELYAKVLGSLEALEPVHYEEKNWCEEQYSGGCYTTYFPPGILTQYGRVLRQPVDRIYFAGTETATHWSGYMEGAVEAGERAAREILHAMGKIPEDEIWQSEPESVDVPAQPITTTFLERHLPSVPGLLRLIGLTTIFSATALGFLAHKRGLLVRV

[12] = molecular target: T2, Amine oxidase [flavin-containing] B; test: Inhibition of human recombinant MAO-B at 100 uM using tyramine as substrate preincubated with enzyme for 30 mins followed by incubation with substrate for 30 mins by Amplex Red reagent based fluorometric method relative to control; conditions: 0.5 h, read-out: INH
[13] = molecular target: T1, Amine oxidase [flavin-containing] A; test: Competitive inhibition of human recombinant MAO-A using tyramine as substrate preincubated with enzyme for 30 mins followed by substrate addition and measured for 30 mins by Lineweaver-burk plot analysis
[14] = molecular target: T1, Amine oxidase [flavin-containing] A; test: Inhibition of human recombinant MAO-A assessed as enzyme residual activity using tyramine as substrate at 4XIC50 incubated with enzyme for 15 mins followed by substrate addition by Amplex Red reagent based fluorometric method relative to control; conditions: 0.25 h
Outline: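 Recombinant hMAO-A (1 U mL⁻¹) preincubated with inhibitor for 15 min at 37 °C in 0.05 M potassium phosphate, pH 7.4, with 5% sucrose and 1% DMSO. The mixture was dialysed 24 h at 4 °C (12 000 Da cut-off) against 100 mM potassium phosphate, pH 7.4, 5% sucrose, with two buffer changes. Residual activity was then measured in triplicate and reported as mean ± SEM.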

Structure (SMILES) | inhibition at 1000 µM [1] [%] | inhibition at 100 µM [2] [%] | inhibition at 10 µM [3] [%] | inhibition at 1 µM [4] [%] | inhibition at 0.1 µM [5] [%] | inhibition at 0.01 µM [6] [%] | inhibition at 0.001 µM [7] [%] | inhibition at 0.0001 µM [8] [%] | inhibition at 10 pM [9] [%] | IC50 [10] [nM] | inhibition at 1000 µM [11] [%] | inhibition at 100 µM [12] [%] | Ki [13] [nM] | Activity [14] [%]
COCCNc1nnc(SCC(=O)N(Cc2cccc([N+](=O)[O-])c2)c2ccc(F)cc2)s1 | 94.1 | 91.5 | 80.6 | 72.7 | 61.1 | 34.7 | 26.9 | 20.1 | 13.5 | 60 | 38.6 | 25.7 | 33 | 25.956
CCCNc1nnc(SCC(=O)N(Cc2cccc([N+](=O)[O-])c2)c2ccc(F)cc2)s1 | 95 | 91.1 | 78.3 | 62.3 | 45.1 | 25.1 | 20.5 | 12 | 8.5 | 241 | 42.7 | 26.8 | – | –
CC(C)CNc1nnc(SCC(=O)N(Cc2cccc([N+](=O)[O-])c2)c2ccc(F)cc2)s1 | 93.5 | 84.3 | 72.6 | 43.2 | 31.8 | 25.5 | 17.3 | 12.6 | 6.36 | 1790 | 36 | 24.2 | – | –
O=C(NCCN1CCOCC1)c1ccc(Cl)cc1 [MOCLOBEMIDE] | 95.3 | 83.1 | 62.4 | 35.8 | 24.5 | 19.6 | 15.4 | 12.8 | 7.25 | – | – | – | – | 31.253
C=CCNc1nnc(SCC(=O)N(Cc2cccc([N+](=O)[O-])c2)c2ccc(F)cc2)s1 | 92 | 86.4 | 75.2 | 56.5 | 43.2 | 32.7 | 20.5 | 13.5 | 10.2 | 502 | 38.1 | 29.2 | – | –
C#CCN(C)CCCOc1ccc(Cl)cc1Cl [CLORGILINE] | 96.4 | 92.1 | 88.5 | 79.1 | 63.9 | 35.3 | 21.7 | 17 | 11.3 | – | – | – | – | 88.315
O=C(CSc1nnc(Nc2ccccc2)s1)N(Cc1cccc([N+](=O)[O-])c1)c1ccc(F)cc1 | 89.5 | 41.4 | – | – | – | – | – | – | – | – | 43.1 | 20.7 | – | –

Now from value to molecule, other results behind:

inhibition at 1000 µM [1] [%] | inhibition at 100 µM [2] [%] | inhibition at 10 µM [3] [%] | inhibition at 1 µM [4] [%] | inhibition at 0.1 µM [5] [%] | inhibition at 0.01 µM [6] [%] | inhibition at 0.001 µM [7] [%] | inhibition at 0.0001 µM [8] [%] | inhibition at 10 pM [9] [%] | IC50 [10] [nM] | inhibition at 1000 µM [11] [%] | inhibition at 100 µM [12] [%] | Ki [13] [nM] | Structure (SMILES) | Activity [14] [%]
87.6 | 42.7 | – | – | – | – | – | – | – | – | 37.9 | 26.5 | – | Cc1ccc(Nc2nnc(SCC(=O)N(Cc3cccc([N+](=O)[O-])c3)c3ccc(F)cc3)s2)cc1 | –
92.5 | 89.1 | 86.1 | 46 | 43 | 23.9 | 13.6 | 10.8 | 6.87 | 1070 | 36 | 28.5 | – | CC(C)Nc1nnc(SCC(=O)N(Cc2cccc([N+](=O)[O-])c2)c2ccc(F)cc2)s1 | –
93.6 | 89.5 | 74.1 | 61.9 | 42.1 | 30.3 | 21 | 14.2 | 10.3 | 336 | 41.3 | 22.4 | – | CCNc1nnc(SCC(=O)N(Cc2cccc([N+](=O)[O-])c2)c2ccc(F)cc2)s1 | –
90.5 | 82.3 | 76 | 47.3 | 33.6 | 30 | 19.7 | 11.1 | 6.94 | 1170 | 40.6 | 34.3 | – | CCCCNc1nnc(SCC(=O)N(Cc2cccc([N+](=O)[O-])c2)c2ccc(F)cc2)s1 | –
